Experimental data taken from ChEMBL document CHEMBL4138071, “Synthesis, antioxidant and antitumoral activities of 5'-arylchalcogeno-3-aminothymidine (ACAT) derivatives” (Medchemcomm, 2017).
Active and inactive are the calls of the source. The rule behind the calls is not given here.

Experiments:
5637 [1] = experiment: Antiproliferative activity in human 5637 cells assessed as inhibition of cell growth incubated for 48 hrs by MTT assay; type: functional, cell-based; details: Homo sapiens, 5637, 48 h
Outline: (§1)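 Bladder carcinoma 5637 cells in log phase were grown in DMEM with 10% FBS at 37 °C, 5% CO2. They were seeded at 2 x 10^4 per well and treated 24 and 48 h, with DMSO up to 0.5% as vehicle. MTT was added for 3 h and A492 read. Inhibition = (1 − Abs treated/Abs control) x 100. Results are mean ± SEM.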

[2] = Antioxidant activity assessed as DPPH radical scavenging activity at 1 mM incubated for 90 mins; type: functional
Outline: (§2)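 Each compound mixed with 0.3 mM DPPH in ethanol. Most tests used 1 mM compound; the concentration curve covered final 0 - 1 mM. Absorbance at 518 nm was read every 30 min for 180 min. BHT served as positive control.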

[3] = Antioxidant activity assessed as inhibition of Fe2+-induced phosphatidylcholine oxidation at 200 uM […] by TBARS assay; type: functional
[4] = Thiol peroxidase-like activity assessed as induction of hydrogen peroxide decomposition at 450 uM using benzenethiol incubated for 20 mins; type: functional
Outline: (§3)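 This is a GPx-mimetic assay using benzenethiol (2.5 mM) instead of glutathione. The mix held ethanol, compound at final 0 - 450 μM or DMSO blank, and hydrogen peroxide (2.3 mM).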

[5] = Toxicity in human leukocytes assessed as reduction in cell viability at 1 mM incubated for 3 hrs; type: cell-based; details: 1000 µM
Outline: (§4)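 Human leukocytes were isolated (2 x 10^6/mL) and incubated 3 h in Hank's buffer with 10% human plasma. Controls were DMSO 0.5% vehicle and 1 mM t-butyl hydroperoxide as positive control.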

5637 [6] = experiment: Antiproliferative activity in human 5637 cells assessed as inhibition of cell growth incubated for 24 hrs by MTT assay; type: functional, cell-based; details: Homo sapiens, 5637, 24 h; outline: as §1
[7] = Thiol peroxidase-like activity assessed as induction of hydrogen peroxide decomposition at 50 to 250 uM using benzenethiol incubated for 20 mins; type: functional; outline: as §3
[8] = Antioxidant activity assessed as inhibition of Fe2+-induced phosphatidylcholine oxidation incubated for 1 hr by TBARS assay; type: functional
Mus musculus [9] = experiment: Renal toxicity in Swiss mouse assessed as effect on urea level at 100 umol/kg, sc after 7 days; type: organism-based; details: in vivo, 168 h
Outline: (§5)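 Adult male Swiss mice were randomized into two groups, n = 4 each. They received a subcutaneous injection of 100 μmol/kg compound or DMSO vehicle (1 mL/kg).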

Mus musculus [10] = experiment: Toxicity in Swiss mouse assessed as effect on liver to body weight ratio level at 100 umol/kg, sc after 7 days; type: organism-based; details: in vivo, 168 h; outline: as §5
[11] = Toxicity in Swiss mouse assessed as mortality level at 100 umol/kg, sc measured over 7 days; type: organism-based; details: in vivo, read-out: Activity; outline: as §5
Mus musculus [12] = experiment: Hepatic toxicity in Swiss mouse assessed as effect on AST level at 100 umol/kg, sc after 7 days; type: organism-based; details: in vivo, 168 h; outline: as §5
Mus musculus [13] = experiment: Toxicity in Swiss mouse assessed as effect on body weight level at 100 umol/kg, sc measured over 7 days; type: organism-based; details: in vivo, 168 h; outline: as §5
5637 [14] = experiment: Cell cycle arrest in human 5637 cells assessed as increase in accumulation at S phase at 12.5 uM by propidium iodide staining based flow cytometry; type: functional
Outline: (§6)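 5637 cells were seeded at 1x10^5 and synchronized 24 h in serum-free medium. They were then treated 24 h at 12,5 µM. DNA content was measured by propidium iodide staining with a kit and flow cytometry.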

[15] = Antioxidant activity assessed as DPPH radical scavenging activity at 0.25 mM measured at 104.7 +/- 10.0 mins; type: functional; outline: as §2
5637 [16] = experiment: Antiproliferative activity in human 5637 cells assessed as inhibition of cell growth at 6.25 to 12.5 uM incubated for 24 hrs by MTT assay; type: functional; outline: as §1
Mus musculus [17] = experiment: Toxicity in Swiss mouse assessed as effect on food intake level at 100 umol/kg, sc measured over 7 days; type: organism-based; details: in vivo, 168 h; outline: as §5
5637 [18] = experiment: Antiproliferative activity in human 5637 cells assessed as inhibition of cell growth at 6.25 to 12.5 uM incubated for 48 hrs by MTT assay; type: functional; outline: as §1
5637 [19] = experiment: Cell cycle arrest in human 5637 cells assessed as increase in accumulation at subG1 phase at 12.5 uM by propidium iodide staining based flow cytometry; type: functional; outline: as §6
Mus musculus [20] = experiment: Toxicity in Swiss mouse assessed as effect on kidney to body weight ratio level at 100 umol/kg, sc after 7 days; type: organism-based; details: in vivo, 168 h; outline: as §5
Mus musculus [21] = experiment: Toxicity in Swiss mouse assessed as effect on brain to body weight ratio level at 100 umol/kg, sc after 7 days; type: organism-based; details: in vivo, 168 h; outline: as §5
[22] = Toxicity in human leukocytes assessed as reduction in cell viability at 100 uM incubated for 3 hrs; type: cell-based; outline: as §4
[23] = Antioxidant activity assessed as DPPH radical scavenging activity at 0.5 mM measured at 77.3 +/- 10.3 mins; type: functional; outline: as §2
Mus musculus [24] = experiment: Hepatic toxicity in Swiss mouse assessed as effect on ALT level at 100 umol/kg, sc after 7 days; type: organism-based; details: in vivo, 168 h; outline: as §5
Mus musculus [25] = experiment: Renal toxicity in Swiss mouse assessed as effect on creatinine level at 100 umol/kg, sc after 7 days; type: organism-based; details: in vivo, 168 h; outline: as §5
[26] = Thiol peroxidase-like activity assessed as induction of hydrogen peroxide decomposition at 55 to 225 uM using benzenethiol in presence of thiophenol incubated for 20 mins; type: functional; outline: as §3
Mus musculus [27] = experiment: Toxicity in Swiss mouse assessed as effect on spleen to body weight ratio level at 100 umol/kg, sc after 7 days; type: organism-based; details: in vivo, 168 h; outline: as §5
[28] = Antioxidant activity assessed as DPPH radical scavenging activity at 0.1 mM measured at >180 mins; type: functional; outline: as §2
Mus musculus [29] = experiment: Toxicity in Swiss mouse assessed as appearance of overt toxic signs at 100 umol/kg, sc measured over 7 days; type: organism-based; details: in vivo, 168 h; outline: as §5
5637 [30] = experiment: Cell cycle arrest in human 5637 cells assessed as reduction in accumulation at G1 phase at 12.5 uM by propidium iodide staining based flow cytometry; type: functional; outline: as §6
Mus musculus [31] = experiment: Toxicity in Swiss mouse assessed as effect on water intake level at 100 umol/kg, sc measured over 7 days; type: organism-based; details: in vivo, 168 h; outline: as §5
[32] = Antioxidant activity assessed as DPPH radical scavenging activity at 1 mM measured at 38.7 +/- 8.9 mins; type: functional; outline: as §2
[33] = Antioxidant activity assessed as DPPH radical scavenging activity at 0.25 mM measured at 22.5 +/- 0.87 mins; type: functional
Outline: (§7)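 DPPH (0.3 mM) in ethanol was mixed with the test compound at final concentrations of 0–1 mM. Absorbance at 518 nm was read every 30 min for 180 min. BHT served as the positive control.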

[34] = Antioxidant activity assessed as DPPH radical scavenging activity at 0.5 mM measured at 21.33 +/- 0.6 mins; type: functional; outline: as §7

Cc1cn([C@H]2C[C@H](N)[C@@H](CSc3ccc(Cl)cc3)O2)c(=O)[nH]c1=O
IC50 5637 [1]: > 100 µM
inhibition [2]: inactive
inhibition [3]: inactive

COc1ccc(SC[C@H]2O[C@@H](n3cc(C)c(=O)[nH]c3=O)C[C@@H]2N)cc1
IC50 5637 [1]: > 100 µM
inhibition [2]: inactive
inhibition [3]: inactive
Activity [4]: Active

Cc1ccc(SC[C@H]2O[C@@H](n3cc(C)c(=O)[nH]c3=O)C[C@@H]2N)cc1
IC50 5637 [1]: > 100 µM
inhibition [2]: inactive
inhibition [3]: inactive

Cc1ccccc1[Se]C[C@H]1O[C@@H](n2cc(C)c(=O)[nH]c2=O)C[C@@H]1N
IC50 5637 [1]: > 100 µM
inhibition [2]: inactive
inhibition [3]: inactive
Activity [4]: Active

Cc1cn([C@H]2C[C@H](N)[C@@H](CSc3ccccc3)O2)c(=O)[nH]c1=O
IC50 5637 [1]: > 100 µM
inhibition [2]: inactive
inhibition [3]: inactive

Cc1cn([C@H]2C[C@H](N)[C@@H](C[Se]c3ccc(Cl)cc3)O2)c(=O)[nH]c1=O
IC50 5637 [1]: > 100 µM
inhibition [2]: inactive
inhibition [3]: inactive

CC(C)(C)OO [TERT-BUTYL HYDROPEROXIDE]
Activity [5]: 40%

COc1ccc([Se]C[C@H]2O[C@@H](n3cc(C)c(=O)[nH]c3=O)C[C@@H]2N)cc1
IC50 5637 [1]: > 100 µM
inhibition [2]: inactive
inhibition [3]: inactive
Activity [4]: Active

Cc1ccc([Se]C[C@H]2O[C@@H](n3cc(C)c(=O)[nH]c3=O)C[C@@H]2N)cc1
IC50 5637 [1]: > 100 µM
inhibition [2]: inactive
inhibition [3]: inactive
Activity [4]: Active

Cc1cn([C@H]2C[C@H](N=[N+]=[N-])[C@@H](CO)O2)c(=O)[nH]c1=O [ZIDOVUDINE]
IC50 5637 [6]: 129 µM

c1ccc([Se][Se]c2ccccc2)cc1
Activity [7]: Active
IC50 [8]: 233 µM

Cc1cn([C@H]2C[C@H](N)[C@@H](C[Te]c3ccccc3)O2)c(=O)[nH]c1=O
Activity (Mus musculus [9]): Non-Toxic
Activity (Mus musculus [10]): Non-Toxic
mortality at 168 h [11]: 25%
Activity (Mus musculus [12]): Non-Toxic
Activity (Mus musculus [13]): Non-Toxic
Activity 5637 [14]: Active
inhibition [15]: 50%
growth inhibition (GI) 5637 [16]: >50%
IC50 [8]: 4.67 µM
Activity (Mus musculus [17]): Non-Toxic
growth inhibition (GI) 5637 [18]: >50%
Activity 5637 [19]: inactive
Activity (Mus musculus [20]): Non-Toxic
IC50 5637 [1]: 7.94 µM
inhibition [2]: Active
Activity (Mus musculus [21]): Non-Toxic
Activity [22]: Non-Toxic
inhibition [3]: Active
inhibition [23]: 50%
Activity (Mus musculus [24]): Non-Toxic
Activity (Mus musculus [25]): Non-Toxic
Activity [26]: Active
Activity (Mus musculus [27]): Non-Toxic
inhibition [28]: 50%
Activity (Mus musculus [29]): Non-Toxic
Activity 5637 [30]: Active
IC50 5637 [6]: 6.61 µM
Activity (Mus musculus [31]): Non-Toxic
Activity [4]: Active
inhibition [32]: 50%

Cc1cn([C@H]2C[C@H](N)[C@@H](C[Se]c3ccccc3)O2)c(=O)[nH]c1=O
IC50 5637 [1]: > 100 µM
inhibition [2]: inactive
inhibition [3]: inactive
Activity [4]: Active

Cc1c(C)c2c(c(C)c1O)CC[C@@](C)(CCC[C@H](C)CCC[C@H](C)CCCC(C)C)O2 [ALPHA-TOCOPHEROL]
IC50 [8]: 35.3 µM

Cc1cc(C(C)(C)C)c(O)c(C(C)(C)C)c1
inhibition [33]: 50%
inhibition [34]: 50%

O=c1c2ccccc2[se]n1-c1ccccc1
Activity [7]: Active
